# Screening results: PubChem BioAssay, several laboratories
# Rows were chosen to be rich in hits. Some 3.5% of all compounds tested hit in one or more screens of this group.
# RAM network inh: blocks the yeast RAM network. S. cerevisiae dse1pr::URA3 reporter, 5-FOA growth OD615, 2 d; analog-sensitive cbk1-as2 kinase mutant strain. hit rate 1.8% among 190,000. inhibition, % at 50 µM. AID 868;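 active = inhibition above a set limit, 3 SD over mean compound inhibition, cut at about 8.4% in these data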;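 note: 0% = DMSO-only wells with no growth and 100% = 10 µM 1-NA-PP1 full growth; inhibition rescues growth on 5-FOA so higher OD means more RAM inhibition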
# bCat nuc transl: alters nuclear translocation of beta-catenin in HeLa cells; immunofluorescence imaging; nuclear translocation activity, % at 5 µM; hit rate 0.3% among 190,000;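 active = nuclear translocation activity above 50% at 5 µM, with a well cell count of 50 or more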;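 note: per-cell ratio of nuclear to cytoplasmic median beta-catenin stain intensity; plate controls were DMSO negative control for no effect and GSK-3 inhibitor IX positive control for full effect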
#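 System: Human HeLa cells, endogenous beta-catenin | Compound dosing: 5 µM primary, 0.02–20 µM confirmation | Timing: 24 h compound exposure at 37°C, 5% CO2 | Measured by: Fluorescence imaging of beta-catenin antibody stain plus DAPI | Read-out basis: % activation of per-cell nuclear versus cytoplasmic median beta-catenin signal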
# Yeast growth inh: reduces growth of yeast BB579 in restrictive medium; S. cerevisiae BB579 growth, OD615, 48 h; hit rate 0.51% among 140,000; AID 804; inhibition, % at 10 µM;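 active = inhibition above a set limit, 3 SD over the mean compound inhibition, cut at about 44% in these data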
#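 test system = yeast BB579 (DeaD) | buffer or medium = restrictive CSMM-D medium | doses = single compound dose of 10 µM, 0.25% DMSO final | times = 4 h preincubation and 48 h exposure at 30 °C | technique = culture absorbance at 615 nm | benchmarks = amphotericin B 10 µg/mL, positive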
# MT stabilizer: microtubule stabilization, imaging screen; HeLa tubulin immunostaining HCS, 24 h; share of cells brighter than vehicle mean+2SD; % tubulin-high responders, % at 10 µM; hit rate 0.83% among 200,000; AID 2205;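 active = plate Z-score above 3 for both tubulin-high and condensed-nucleus cell shares, with cell loss under 80%, at 10 µM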;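 note: anti alpha tubulin signal scored within the nucleus-defined area of each cell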
# HMGR II inh: E. faecalis class II HMG-CoA reductase inhibition. inhibition, % at 10 µM. purified E. faecalis HMGR, NADPH absorbance 340 nm kinetic. hit rate 0.41% among 190,000;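 active = inhibition above a set limit, the median over all tested compounds plus 3 SD, cut at about 9.5% in these data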;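 note: enzyme runs in reverse so mevalonate oxidation gives rising NADPH absorbance; 0% = complete reaction with DMSO and 100% = background rate lacking mevalonate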
# Yeast lifespan up: yeast lifespan extension. S. cerevisiae growth with nicotinamide, OD615; deaD strain in restrictive glucose medium. inhibition of the nicotinamide effect, % at 10 µM. hit rate 0.68% among 130,000. AID 775;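 active = inhibition above a set limit, placed 3 SD over the median of all compounds, cut at about 26% in these data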;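 note: 0% = nicotinamide-treated wells and 100% = cells grown without nicotinamide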
#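 Buffer or medium: CSMM-D glucose medium, restrictive; test system: modified budding yeast, DeaD strain; compound: single dose 10 µM compound, 0.25% DMSO; schedule: culture preincubation 4 h, compound exposure 48 h, both 30 °C; detection: optical density (absorbance) at 615 nm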
# * marks the source's active call; other numbers are inactive results; i = inactive; . = no result shown.
SMILES,RAM network inh,bCat nuc transl,Yeast growth inh,MT stabilizer,HMGR II inh,Yeast lifespan up
Cc1cc(SCn2nnc3ccccc3c2=O)nc2ccccc12,6,1,-8,7,115*,-4
O=C1C2C(C(=O)N1CCN1CCN(Cc3ccc([N+](=O)[O-])cc3)CC1)[C@H]1C=C[C@@H]2C1 (stereo partly drawn),.,2,.,.,.,.
COc1cccc(C2NC(=O)NC(C)=C2C(=O)Nc2ccc(C)cc2)c1 (stereo not drawn),1,1,9,2,-6,-11
Cc1nn(-c2ccccc2)c(C)c1-c1cc(C(=O)N/N=C/c2cccnc2)[nH]n1,2,-3,.,3,3,.
N#CC1=C(N)OC2=C(CCc3ccccc32)C1c1ccccc1Cl (stereo not drawn),3,12,-37,18*,-6,3
CC(=O)c1cccc(NC(=O)NNC(=O)CCC(=O)Nc2ccc(C)c(C)c2)c1,3,0,.,3,-3,.
O=[N+]([O-])c1ccc(O)c(/C=N/Nc2ccccn2)c1,-1,23,99*,4,-12,-9
Cc1cc(C)cc(C(=O)N2CC(=O)Nc3ccccc32)c1,2,154*,-13,28*,1,-8
CCN(CC)S(=O)(=O)c1cccc(NC2=NCC(C)S2)c1 (stereo not drawn),-1,-5,.,5,-6,.
Cc1ccc(OC(=S)Nc2ccc(O)cc2)cc1,1,0,84*,4,-5,.
O=S(=O)(/C=C/c1ccccc1)NC1CCCCCC1,-1,0,.,2,0,.
CC(=O)Nc1ccc(Cc2ccc3[nH]c(=O)cc(C)c3c2)cc1,.,1,.,.,.,.
CCC1CCCCN1CC(=O)Nc1cc(C)nn1-c1nc(C)cc(C)n1 (stereo not drawn),-2,1,-2,53*,1,3
Cn1nc(C(F)(F)F)c(/C=N/OC(=O)c2ccccc2)c1Sc1ccc(Cl)cc1,10*,-1,-54,1,-4,-11
Cc1ccccc1N(C)S(=O)(=O)c1ccc2[nH]cc(C(=O)NCC3CCCO3)c(=O)c2c1 (stereo not drawn),2,.,-111,4,4,-8
COc1ccc(Cc2nc(C(=O)Nc3ccc(Cl)cc3)cs2)cc1,8.8*,-3,-64,2,2,-14
CCCCSc1nc(NCc2ccco2)c2c3c(sc2n1)COC(C)(C)C3,10*,-2,9,2,-3,-4
COc1ccc2c(=O)c3c(=O)n(Cc4ccco4)c(-c4ccco4)nc3oc2c1,-1,3,-66,2,-4,75*
CC1=NNC(=O)C1CCC(=O)N/N=C/C(Br)=C/c1ccccc1 (stereo not drawn),-1,3,-1,3,-4,35*
NNC(=O)c1ccc(COc2cccc3ccccc23)cc1,-1,3,90*,3,-5,-8
COc1ccc(/C=C/C(=O)NCC2COc3ccccc3O2)cc1OC (stereo not drawn),-1,-1,.,2,9.5*,.
COc1ccc(C2C(Oc3ccccc3C)C(=O)N2Cc2ccc(F)cc2)cc1OC (stereo not drawn),8.9*,1,-46,4,0,4
Cc1ccc(NC(=O)C(=O)NCCN2CCN(S(C)(=O)=O)CC2)cc1C,-2,-1,.,2,0,.
Cc1oc(-c2ccccc2)cc1C(=O)NC1CCN(Cc2ccccc2)CC1,.,1,.,.,.,.
COC(=O)Nc1ccc(S(=O)(=O)N2c3ccccc3CCC2C)cc1 (stereo not drawn),1,8,-40,19*,-2,-8
SMILES,RAM network inh,bCat nuc transl,Yeast growth inh,MT stabilizer,HMGR II inh,Yeast lifespan up
COc1cc(NS(=O)(=O)c2ccc(NC(=S)NC(=O)CC(C)C)cc2)nc(OC)n1,1,0,-29,3,13*,.
Cn1nnnc1SCCNCC#Cc1ccccc1,1,-3,-14,3,-2,114*
COc1ccc(C[C@H]2CN3C(=NC[C@@H]3Cc3ccccc3)N2CCNC(=O)c2ccc(C)c(Br)c2)cc1,0,2,.,82,-7,.
COc1ccccc1N1C(C)=CC(=C(C#N)c2nc3ccccc3s2)C=C1C,8.5*,-1,-24,4,3,6
CCCN(CCC)S(=O)(=O)c1ccc(Cl)c([N+](=O)[O-])c1,0,-6,.,3,0,.
CCOc1ccccc1C(=O)Nc1ccccc1-c1ccccc1,9.6*,10,-25,2,-4,-3
CN1CCN(C(=S)NC(=O)c2ccc(C(C)(C)C)cc2)CC1,0,-1,-6,2,0,2
COc1cc(/C=C2\SC(=S)N(CC(=O)Nc3ccccn3)C2=O)cc(OC)c1OC,6,6,-38,7,-1,-4
CCOC(=O)CCC(=O)Nc1ccc([N+](=O)[O-])cc1C,0,-5,.,2,-9,.
COc1cc(CN2CCNC(=O)C2CC(=O)N(Cc2nccn2C)C(C)C)cc(OC)c1 (stereo not drawn),.,0,.,.,.,.
CCCNC(=O)OC[C@H]1O[C@H](CCO/N=C(\C)CCN2CCc3nc(-c4ccccc4)c(-c4ccccc4)cc3C2)C=C[C@@H]1Oc1ccc(OC)cc1,0,.,-57,3,-5,32*
COc1ccc(-c2cn3cc(Br)cnc3n2)cc1,4,1,.,20*,-5,.
C=CCn1cc(/C=N\NC(=O)c2cc3c(ccc4ccccc43)o2)c2ccccc21,6,.,-70,7,-3,-1
O=C(c1ccco1)N1CCN(CC(=O)N2CCCc3c2c(=O)oc2ccc(O)cc32)CC1,1,-1,-4,4,-2,8
O=C(O)c1ccc2c3c(ncnc13)-c1ccccc1C2=O,-1,-8,96*,13,0,-10
CCn1cc(C(=S)N2CCC(C(N)=O)CC2)c2ccccc21,0,-5,.,4,-5,.
C=CCn1c(SCc2c(C)noc2C)nc2sc3c(c2c1=O)CCCC3,6,2,-15,20,2,-6
CC(C)NCC(O)(c1ccc(Cl)cc1)c1ccc(Cl)cc1,0,5,.,2,13*,.
Cc1cc2ccccc2n2c(SCC(=O)Nc3ccc(S(=O)(=O)N4CCC(C)CC4)cc3)nnc12,6,-1,-14,3,-2,0
C[C@H](NC(N)=O)C(=O)Nc1ccc2c(c1)OCO2,.,-1,.,.,.,.
COc1ccc(-c2nnc(SCC(=O)Nc3sc4c(c3C#N)CCCC4)n2-c2ccccc2)cc1,3,1,-30,20*,-4,.
O=C(Nc1ccccc1-c1ccccc1)C(=O)Nc1ccccc1-c1ccccc1,.,0,.,.,.,.
O=C(CSc1n[nH]c(-c2ccccc2O)n1)N1CCCc2ccccc21,5,-1,-9,48*,-3,-5
COc1ccc(Br)cc1/C=N/NC(=O)CN1CCN(Cc2ccccc2)CC1,.,0,.,.,.,.
CC(C)(C)C(=O)OCc1nc(-c2ccc(F)cc2)cs1,.,1,.,.,.,.
